According to ChEMBL document CHEMBL1833971, “Towards rational design of cannabinoid receptor 1 (CB1) antagonists for peripheral selectivity” (Bioorg Med Chem Lett, 2011):
pKi: −log10 of the molar value.

Experiments:
[1] = molecular target: Cannabinoid receptor 2 (Homo sapiens, UniProt P34972); assay: Displacement of [3H]-CP55940 from human CB2 receptor expressed in CHO-K1 cells after 1 hr by liquid scintillation spectrometry; type: cell-based
Outline: (§1)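 Membranes from CHO-K1 cells over-expressing CB1 or CB2 used for [3H]CP55940 displacement, giving Ki at each receptor. Selectivity taken as the comparison of the CB2 and CB1 Ki values.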

[2] = molecular target: T1, Cannabinoid receptor 1 (Homo sapiens, UniProt P21554); assay: Displacement of [3H]-CP55940 from human CB1 receptor expressed in CHO-K1 cells after 1 hr by liquid scintillation spectrometry; type: cell-based
[3] = molecular target: T1, Cannabinoid receptor 1; assay: Displacement of [3H]-SR141716A from human CB1 receptor expressed in CHO-K1 cells after 1 hr by liquid scintillation counting; type: cell-based
[4] = species: Homo sapiens; assay: Selectivity ratio of Ki for human CB2 receptor to Ki for human CB1 receptor; outline: as §1
[5] = molecular target: T1, Cannabinoid receptor 1; assay: Antagonist activity at human CB1 receptor transfected in CHO-K1 cells co-expressing G-alpha-q16 protein assessed as inhibition of G-alpha-q16 protein-mediated intracellular calcium mobilization; type: functional, cell-based
[6] = tested on: MDCK; assay: Permeability from apical to basolateral side of MDR1 transfected MDCK cells at 3.16 uM after 1 hr by LC/MS analysis; type: ADME, cell-based, Canis lupus familiaris; details: dog
Outline: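 MDCK-mdr1 cells grown on filters for 4 days to confluence. Compound added apically at 3.16 μM, incubated 1 hr at 37°C. Apical-to-basal transport quantified by mass spectrometry in MRM mode, tuned per compound by infusion.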

Cannabinoid receptor 2, sequence (P34972 whole entry): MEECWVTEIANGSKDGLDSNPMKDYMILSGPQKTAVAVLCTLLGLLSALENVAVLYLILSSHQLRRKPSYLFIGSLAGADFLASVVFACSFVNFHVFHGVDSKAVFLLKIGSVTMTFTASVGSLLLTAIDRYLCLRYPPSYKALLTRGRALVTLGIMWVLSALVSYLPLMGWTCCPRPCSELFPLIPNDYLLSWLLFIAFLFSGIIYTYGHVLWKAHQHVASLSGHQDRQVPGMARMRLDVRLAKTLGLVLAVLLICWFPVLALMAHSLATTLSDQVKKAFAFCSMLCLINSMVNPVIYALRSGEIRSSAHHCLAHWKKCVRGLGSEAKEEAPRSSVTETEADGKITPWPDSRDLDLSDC
T1 sequence (P21554 whole entry): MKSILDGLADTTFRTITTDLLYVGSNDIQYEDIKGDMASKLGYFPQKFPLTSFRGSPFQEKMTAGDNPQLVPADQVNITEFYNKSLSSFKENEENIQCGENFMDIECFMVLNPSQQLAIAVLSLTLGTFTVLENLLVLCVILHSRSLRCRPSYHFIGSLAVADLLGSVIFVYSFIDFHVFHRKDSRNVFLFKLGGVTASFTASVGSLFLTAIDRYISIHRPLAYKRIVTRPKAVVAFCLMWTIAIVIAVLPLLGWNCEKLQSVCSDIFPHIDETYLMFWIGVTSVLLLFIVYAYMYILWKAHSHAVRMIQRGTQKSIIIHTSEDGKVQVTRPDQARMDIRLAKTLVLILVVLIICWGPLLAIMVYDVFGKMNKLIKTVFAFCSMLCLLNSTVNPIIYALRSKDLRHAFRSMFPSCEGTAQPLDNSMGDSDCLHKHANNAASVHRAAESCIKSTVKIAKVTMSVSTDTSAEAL

Cc1ccc(NC(=O)c2nn(-c3ccc(Cl)cc3Cl)c(-c3ccc(Cl)cc3)c2C)cn1
pKi [1]: 5.40 | pKi [2]: 6.99 | pKi [3]: 7.59 | Ratio Ki [4]: 39

Cc1c(C(=O)NCc2cccc(CNS(C)(=O)=O)c2)nn(-c2ccc(Cl)cc2Cl)c1-c1ccc(Cl)cc1
Ke [5]: 2.83 µM

Cc1c(C(=O)NCC2CCC(CNS(C)(=O)=O)CC2)nn(-c2ccc(Cl)cc2Cl)c1-c1ccc(Cl)cc1 (mixture of isomers)
pKi [1]: 6.05 | pKi [2]: 7.26 | pKi [3]: 7.96

Cc1c(C(=O)NCC2CCC(CNS(N)(=O)=O)CC2)nn(-c2ccc(Cl)cc2Cl)c1-c1ccc(Cl)cc1 (mixture of isomers)
pKi [1]: 5.64

Cc1c(C(=O)NCCCCCCCNS(N)(=O)=O)nn(-c2ccc(Cl)cc2Cl)c1-c1ccc(Cl)cc1
pKi [1]: 6.00 | pKi [2]: 7.31 | pKi [3]: 7.70 | Ke [5]: 0.304 µM | Ratio Ki [4]: 21

Cc1c(C(=O)NC[C@H]2CC[C@@H](CNS(N)(=O)=O)CC2)nn(-c2ccc(Cl)cc2Cl)c1-c1ccc(Cl)cc1
pKi [1]: 5.75 | permeability [6]: < 1%

Cc1c(C(=O)NC[C@H]2CC[C@@H](CNS(C)(=O)=O)CC2)nn(-c2ccc(Cl)cc2Cl)c1-c1ccc(Cl)cc1
pKi [1]: 6.02 | pKi [2]: 7.44 | pKi [3]: 8.10 | permeability [6]: < 1%

Cc1c(C(=O)NCc2ccc(CNS(N)(=O)=O)cc2)nn(-c2ccc(Cl)cc2Cl)c1-c1ccc(Cl)cc1
Ke [5]: 0.376 µM

Cc1c(C(=O)Nc2ccc(C)[n+](C)c2)nn(-c2ccc(Cl)cc2Cl)c1-c1ccc(Cl)cc1
pKi [1]: 5.64 | pKi [2]: 5.77 | pKi [3]: 6.10 | Ratio Ki [4]: 1.3

Cc1c(C(=O)NCc2ccc(CNS(C)(=O)=O)cc2)nn(-c2ccc(Cl)cc2Cl)c1-c1ccc(Cl)cc1
Ke [5]: 2.93 µM

Cc1c(C(=O)NCc2cccc(CNS(N)(=O)=O)c2)nn(-c2ccc(Cl)cc2Cl)c1-c1ccc(Cl)cc1
Ke [5]: 4.2 µM

Cc1c(C(=O)NCCCN(C)CCCNS(C)(=O)=O)nn(-c2ccc(Cl)cc2Cl)c1-c1ccc(Cl)cc1
Ke [5]: 5.34 µM

Cc1c(C(=O)Nc2cc[n+]([O-])cc2)nn(-c2ccc(Cl)cc2Cl)c1-c1ccc(Cl)cc1
pKi [1]: 5.34 | pKi [2]: 6.53 | pKi [3]: 7.21 | Ke [5]: 1.39 µM | Ratio Ki [4]: 15

Cc1c(C(=O)Nc2ccncc2)nn(-c2ccc(Cl)cc2Cl)c1-c1ccc(Cl)cc1
pKi [1]: 5.76 | pKi [2]: 7.25 | pKi [3]: 7.89 | Ratio Ki [4]: 31

Cc1c(C(=O)NCCCCCCCNS(C)(=O)=O)nn(-c2ccc(Cl)cc2Cl)c1-c1ccc(Cl)cc1
pKi [1]: 6.11
